Laboratory results: ChEMBL document CHEMBL1157181, “Novel antioxidant agents deriving from molecular combination of Vitamin C and NO-donor moieties” (Bioorg Med Chem, 2008)
Active and inactive are the calls of the source. No cut-off for these calls is given here.

Key:
[1] = Dissociation constant, pKa of the compound; format: physicochemical
Outline: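 Potentiometric titration, at least four runs per compound, of about 1 mM aqueous solutions with ionic strength 0.15 M (KCl). Solutions acidified to pH 1.8 with 0.5 N HCl, then titrated with standardised 0.5 N KOH to pH 10.5, under argon at 25.0 ± 0.1 °C. For poorly soluble compounds, at least five titrations in 15-50 wt% methanol, extrapolated to zero cosolvent (Yasuda-Shedlovsky).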

[2] = tested on: Hepatocyte; experiment: Antioxidant activity Wistar rat hepatocyte membrane assessed as Fe(3+)-ADP/NADPH-induced lipid peroxidation at 1 mM by TBA assay; format: functional, cell-based
Outline: (§1)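 Microsomes from male Wistar rat liver (180–200 g) in Tris-HCl/KCl pH 7.4 (2 mg protein/mL) with ADP 1 mM and FeCl3 50 μM, plus compound in DMSO (≤5%). Peroxidation started with NADPH 0.4 mM at 37 °C and sampled to 30 min. TBARS read at 543 nm against an MDA standard. Inhibition is taken from the 30-min plateau, with IC50 by nonlinear regression.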

[3] = Distribution coefficient, log D at pH 1.0 after 4 hrs by shake flask method; format: physicochemical; conditions: octanol/water
Outline: (§2)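 Shake-flask n-octanol/buffer partition at room temperature, pH 1.0 (HCl) or pH 7.4 (phosphate), ionic strength 0.15 M KCl. Phases are presaturated by shaking for 4 h. Solute is about 0.1 mM in the aqueous phase, shaken about 20 min and centrifuged. Aqueous concentration is read by UV at λmax, with at least seven log D values per compound.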

[4] = Distribution coefficient, log D at pH 7.4 after 4 hrs; format: physicochemical; conditions: octanol/water; outline: as §2
[5] = tested on: Aorta; experiment: Vasorelaxation activity in Wistar rat thoracic aorta assessed as inhibition of L-phenylephrine-induced contraction in presence of 1 uM 1H-[1,2,4]oxadiazolo[4,3-a]quinoxalin-1-one; format: functional, tissue-based
Outline: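 Denuded Wistar rat aortic strips with 1 μM ODQ added to the bath 5 min before contraction with 1 μM L-phenylephrine. Cumulative relaxant concentrations are added at plateau, and EC50 is given ± SEM (μM).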

[6] = tested on: Hepatocyte; experiment: Antioxidant activity Wistar rat hepatocyte membrane assessed as Fe(3+)-ADP/NADPH-induced lipid peroxidation by TBA assay; format: functional, cell-based; outline: as §1
[7] = Distribution coefficient, log D at pH 7.4 after 4 hrs by shake flask method; format: physicochemical; conditions: octanol/water; outline: as §2
[8] = tested on: Aorta; experiment: Vasorelaxation activity in Wistar rat thoracic aorta assessed as inhibition of L-phenylephrine-induced contraction; format: functional, tissue-based
Outline: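 Endothelium-denuded thoracic aorta strips from male Wistar rats (180–200 g) equilibrated 120 min and contracted with 1 μM L-phenylephrine. At plateau, cumulative concentrations of the test agent are added. EC50 is given ± SEM (μM).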

[9] = tested on: Hepatocyte; experiment: Antioxidant activity Wistar rat hepatocyte membrane assessed as Fe(3+)-ADP/NADPH-induced lipid peroxidation at 50 uM by TBA assay; format: functional; outline: as §1

Structure (SMILES)	pKa [1]	Activity [2]	logD at 4 h [3]	logD at 4 h [4]	EC50 [5] [µM]	IC50 [6] [µM]	logD at 4 h [7]	EC50 [8] [µM]	Activity [9] [%]
COC1=C(O)[C@@H]([C@@H](O)CO)OC1=O	3.23	inactive	-1.44	< -2					
O=C1OC(C(O)CO)C(OCCCCC(CO[N+](=O)[O-])O[N+](=O)[O-])=C1O (configuration not stated)	7.64		0.78		> 100	28	0.66	0.72	
O=C1OC(C(O)CO)C(OCCCOc2no[n+]([O-])c2S(=O)(=O)c2ccccc2)=C1O (configuration not stated)	7.62		1.18		7	80	0.98	0.034	
O=C1OC(C(O)CO)C(OCCCO[N+](=O)[O-])=C1O (configuration not stated)	7.55		-0.48		> 100	454	-0.55	55	
O=C1OC(C(O)CO)C(O)=C1OCCCCCCO[N+](=O)[O-] (configuration not stated)	3.56		0.84		> 100	> 1000	-1.93	7.1	
O=C1OC(C(O)CO)C(O)=C1OCCCOc1no[n+]([O-])c1-c1ccccc1 (configuration not stated)	3.44		1.71		> 100	392	-1.35	32	
COC1=C(O)C(=O)O[C@@H]1[C@@H](O)CO	7.54		-1.41			> 1000	-1.61		
O=C1OC(C(O)CO)C(OCCCCCCO[N+](=O)[O-])=C1O (configuration not stated)	7.6		0.86		> 100	80	0.76	2.1	
NC(=O)c1c(COC2=C(O)C(=O)OC2C(O)CO)no[n+]1[O-] (configuration not stated)	7.07		-0.99		> 100	> 1000	-1.44	6	
O=C1O[C@H]([C@@H](O)CO)C(O)=C1O [ASCORBIC ACID]			-1.65						77
O=C1OC(C(O)CO)C(O)=C1OCCCO[N+](=O)[O-] (configuration not stated)	3.19	inactive	-0.26	< -2					
O=C1OC(C(O)CO)C(OCCCOc2no[n+]([O-])c2-c2ccccc2)=C1O (configuration not stated)	7.6		1.53		80.9	17	1.13	3.8	
